Reference: ChEMBL document CHEMBL4477184, “Pelianthinarubins A and B, Red Pyrroloquinoline Alkaloids from the Fruiting Bodies of the Mushroom Mycena pelianthina” (J Nat Prod, 2016)
Calls of active or inactive are those of the source.

Experiments:
Type in all cases: functional, organism-based
Bacillus subtilis = assay: Antibacterial activity against Bacillus subtilis after 24 hrs by plate diffusion assay
Procedure, shortened: (§1)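 Paper discs (6 mm diameter, 0.5 mm thick) were loaded with 0.1 or 0.5 mg of sample dissolved in distilled water and dried under sterile conditions. The discs were then placed on agar plates inoculated with the test bacterium and incubated at 37 °C for 24 h.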

Brevibacillus brevis = assay: Antibacterial activity against Bacillus brevis after 24 hrs by plate diffusion assay; procedure, shortened: as §1
Cladosporium cucumerinum = assay: Antifungal activity against Cladosporium cucumerinum after 48 hrs by plate diffusion assay
Procedure, shortened: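 Disc diffusion assay. Paper discs (6 mm) were loaded with 0.1 or 0.5 mg of sample from distilled water and dried under sterile conditions. The discs were laid on agar plates inoculated with Cladosporium cucumerinum, and the plates were incubated at 18 °C for 48 h.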

Lepidium sativum = assay: Herbicidal activity against Lepidium sativum
Escherichia coli = assay: Antibacterial activity against Escherichia coli after 24 hrs by plate diffusion assay; procedure, shortened: as §1
Folsomia candida = assay: Insecticidal activity against Folsomia candida

Measured: Activity

C[N+](C)(C)[C@H](C(=O)O)[C@H](O)c1cn([C@@H]2CCN3C4=C2C(=O)C(=O)c2[nH]cc(c24)C[C@H]3C(=O)O)cn1
inactive: all assays above

C[N+](C)(C)[C@@H](Cc1cn([C@@H]2CCN3C4=C2C(=O)C(=O)c2[nH]cc(c24)C[C@H]3C(=O)O)cn1)C(=O)O
inactive: all assays above
